The nature of data set [1]: physchem. The data set is classed as physicochemical.
Data set [2] is classed as in vitro ADME. The note with it: microsomes.
The format of data set [3] is in vitro ADME. The note with it: serum.
Data set [4] deals with P-gp (Homo sapiens, UniProt P08183). Nature of the data set: P-gp efflux ratio. The conditions noted are these: not told. The format is in vitro ADME.
Data set [5] in a line: MDCK permeability. The format is in vitro ADME. The note with it: dog.
The nature of data set [6]: oral bioavailability. The format is in vivo. The note with it: mouse; for bioavailability: in vivo, po, Oral bioavailability, No inhib., no inhibitors, mean (two individual values). An outline of the steps: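 Oral dosing in mice with no pretreatment by CYP or P-gp inhibitor. Oral bioavailability (F) reported as the mean of two independent experiments, with the individual values also given.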

Where [7] appears, read: pH 6.8, aqueous solubility at pH 6.8.

Structures are written as SMILES. Values after ≈ are worked out from the molar mass of the structure shown. Square brackets hold non-standard residues; d marks the D form. Peptide text beside a SMILES is read from it. Gly(N-CH2-oxan-4-yl) = O=C(O)CNCC1CCOCC1; NCyclohexylmethylGly = O=C(O)CNCC1CCCCC1; NMeL = CN[C@@H](CC(C)C)C(=O)O; NMeA = CN[CH](C)C(=O)O; NEtG = CCNCC(=O)O

Chain of P-gp (P08183 whole entry): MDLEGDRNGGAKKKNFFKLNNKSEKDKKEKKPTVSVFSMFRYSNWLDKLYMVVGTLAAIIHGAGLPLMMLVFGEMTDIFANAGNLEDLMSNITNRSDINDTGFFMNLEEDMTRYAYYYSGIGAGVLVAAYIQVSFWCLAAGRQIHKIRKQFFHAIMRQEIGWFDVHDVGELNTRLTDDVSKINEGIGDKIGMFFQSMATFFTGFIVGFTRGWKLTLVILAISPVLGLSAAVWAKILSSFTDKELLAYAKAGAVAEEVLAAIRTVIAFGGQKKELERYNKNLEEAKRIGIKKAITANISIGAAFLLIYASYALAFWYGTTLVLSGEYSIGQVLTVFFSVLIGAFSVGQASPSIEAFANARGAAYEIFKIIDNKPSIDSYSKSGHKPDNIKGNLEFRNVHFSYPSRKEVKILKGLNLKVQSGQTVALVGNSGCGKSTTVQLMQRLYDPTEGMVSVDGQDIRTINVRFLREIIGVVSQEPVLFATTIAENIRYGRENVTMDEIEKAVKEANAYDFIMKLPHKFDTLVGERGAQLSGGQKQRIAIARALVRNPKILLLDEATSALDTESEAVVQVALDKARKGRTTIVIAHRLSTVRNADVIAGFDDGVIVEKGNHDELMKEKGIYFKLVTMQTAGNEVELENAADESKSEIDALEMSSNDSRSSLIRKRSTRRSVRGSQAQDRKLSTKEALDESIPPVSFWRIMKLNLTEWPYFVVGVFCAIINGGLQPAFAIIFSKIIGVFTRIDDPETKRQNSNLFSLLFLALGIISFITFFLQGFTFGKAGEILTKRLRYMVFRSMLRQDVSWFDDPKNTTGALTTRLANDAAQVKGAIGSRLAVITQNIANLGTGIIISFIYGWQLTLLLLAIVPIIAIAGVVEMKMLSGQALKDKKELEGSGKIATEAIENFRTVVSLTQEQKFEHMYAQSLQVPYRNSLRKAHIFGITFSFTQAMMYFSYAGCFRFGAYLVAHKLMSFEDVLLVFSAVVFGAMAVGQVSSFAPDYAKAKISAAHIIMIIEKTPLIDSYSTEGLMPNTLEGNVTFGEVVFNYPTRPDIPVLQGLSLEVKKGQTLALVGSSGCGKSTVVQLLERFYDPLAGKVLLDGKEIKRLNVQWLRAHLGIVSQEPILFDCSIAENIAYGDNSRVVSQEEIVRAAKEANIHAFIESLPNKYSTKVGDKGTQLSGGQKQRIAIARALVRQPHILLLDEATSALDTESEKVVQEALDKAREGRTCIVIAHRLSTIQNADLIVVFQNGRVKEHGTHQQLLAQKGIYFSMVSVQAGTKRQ

On to `CCN1CC(=O)NC(CC(C)C)C(=O)N(C)C(C)C(=O)NC(CC(C)C)C(=O)N2CCCC2C(=O)N(CC2CCCCC2)CC(=O)NC(CC(C)C)C(=O)N(C)C(C)C(=O)NC(Cc2ccccc2)C(=O)N2CCCC2C1=O` (stereo not drawn) [A08] (cyclo([NEtG]L[NMeA]LP[NCyclohexylmethylGly]L[NMeA]FP); configuration not given here), for which the solubility in data set [1] (pH 1.2, aq. sol. pH 1.2) was 2.5 µg/mL (≈ 2.29 µM); in data set [1] (pH 6.8, aq. sol. pH 6.8), 6.8 µg/mL (≈ 6.24 µM); in data set [1] (setting [7]), 7 µg/mL (≈ 6.43 µM). This compound gave a microsomal stability in data set [2] of 33%. In addition, the free fraction (fraction unbound) in data set [3] was under 0.002. In addition, in data set [4], the efflux ratio was 8.5. The apparent permeability coefficient (Papp) in data set [5] was determined as 24.7 ×10⁻⁶ cm/s. Moreover, the bioavailability in data set [6] was 5%.
`CCN1CC(=O)N[C@@H](CC(C)C)C(=O)N(C)[C@@H](C)C(=O)N[C@@H](CC(C)C)C(=O)N2CCC[C@@H]2C(=O)N(CC2CCOCC2)CC(=O)N[C@@H](CC(C)C)C(=O)N(C)[C@@H](C)C(=O)N[C@@H](Cc2ccccc2)C(=O)N2CCC[C@@H]2C1=O` [A09] (cyclo([NEtG]L[NMeA]L[dP][Gly(N-CH2-oxan-4-yl)]L[NMeA]F[dP])): in data set [1] (pH 1.2, aq. sol. pH 1.2), the concentration in solution (solubility) was 590 µg/mL (≈ 541 µM). In data set [1], the “aq. sol. pH 6.8” value is reported as 640 μg/mL. For the same compound, the microsomal stability in data set [2] came out at 67%. This compound also gave a fraction unbound in data set [3] of 0.02. Also, the efflux ratio in data set [4] was 46.9. The bioavailability in data set [6] is 2%.
Turning to `CCN1CC(=O)N[C@@H](CC(C)C)C(=O)N2CCC[C@@H]2C(=O)N(C)[C@@H](CC(C)C)C(=O)N[C@@H](C)C(=O)N(CC2CCCCC2)CC(=O)N[C@@H](Cc2ccccc2)C(=O)N2CCC[C@@H]2C(=O)N(C)[C@@H](CC(C)C)C(=O)N[C@@H](C)C1=O` [B08] (cyclo([NEtG]L[dP][NMeL]A[NCyclohexylmethylGly]F[dP][NMeL]A)), the “aq. sol. pH 1.2” value in data set [1] (pH 1.2) is listed as 210 μg/mL. For the same compound, in data set [1], the “aq. sol. pH 6.8” value was found to be 210 μg/mL. Besides, the solubility in data set [1] (setting [7]) amounted to 210 µg/mL (≈ 193 µM). Further, the microsomal stability in data set [2] was determined as 53%.
In data set [1] (pH 1.2, aq. sol. pH 1.2), `CCN1CC(=O)N[C@@H](CC(C)C)C(=O)N2CCC[C@@H]2C(=O)N(C)[C@@H](CC(C)C)C(=O)N[C@@H](C)C(=O)N(CC2CCOCC2)CC(=O)N[C@@H](Cc2ccccc2)C(=O)N2CCC[C@@H]2C(=O)N(C)[C@@H](CC(C)C)C(=O)N[C@@H](C)C1=O` [B09] (cyclo(A[NEtG]L[dP][NMeL]A[Gly(N-CH2-oxan-4-yl)]F[dP][NMeL])) displayed a solubility of 2100 µg/mL (≈ 1920 µM). Also, the “aq. sol. pH 6.8” value in data set [1] came to 2200 μg/mL. In addition, in data set [2], the microsomal stability is on record as 90%. In data set [6], this compound came in with a bioavailability of 1%.
In data set [1] (pH 1.2, aq. sol. pH 1.2), `CCN1CC(=O)NC(CC(C)C)C(=O)N(C)C(C)C(=O)NC(CC(C)C)C(=O)N2CCCC2C(=O)N(CC2CCOCC2)CC(=O)NC(CC(C)C)C(=O)N(C)C(C)C(=O)NC(C)C(=O)N2CCCC2C1=O` (stereo not drawn) [A03] (cyclo([NEtG]L[NMeA]LP[Gly(N-CH2-oxan-4-yl)]L[NMeA]AP); configuration not given here) came in with a solubility of 1800 µg/mL (≈ 1770 µM). Further, the “aq. sol. pH 6.8” value in data set [1] was 1900 μg/mL. Moreover, in data set [2], the microsomal stability was determined as 64%. In addition, the fraction unbound in data set [3] is 0.31. Also, the efflux ratio in data set [4] came out at 6.4. Further, the apparent permeability (Papp) in data set [5] amounted to 0.4 ×10⁻⁶ cm/s. Besides, the “oral BA (F)” value in data set [6] (3 mg/kg, no CYP or P-gp inhibition) is recorded as 1%. Moreover, the bioavailability in data set [6] was 1%.

For the origin of these results see paper PMC7719619 (Angewandte Chemie (International ed. in English), 2020).
